Data on three molecules can be found in ChEMBL document CHEMBL4017460, “A Tobramycin Vector Enhances Synergy and Efficacy of Efflux Pump Inhibitors against Multidrug-Resistant Gram-Negative Bacteria” (J Med Chem, 2017).

Data set [1] has as its system Pseudomonas aeruginosa. Description: Inhibition of RND efflux pump in colistin-resistant Pseudomonas aeruginosa isolate 91433 assessed as potentiation of minocycline-induced antibacterial activity by measuring minocycline MIC at 8 ug/ml after 18 to 24 hrs by microbroth dilution assay (reference value: 32 ug/ml). Put shortly:
(§1)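 Checkerboard broth microdilution: antibiotic 2-fold diluted along one axis, adjuvant 2-fold diluted along the other. Overnight culture standardized to 0.5 McFarland in saline, diluted 1:50 in MHB, added to wells, 37 °C for 18 h. MIC is the lowest concentration with no growth. FIC = MIC in combination / MIC alone; FICI = sum of the two FICs; FICI ≤0.5 is synergy.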
On the technique in general: In broth dilution the organism is exposed to a series of concentrations in liquid medium.

Data set [2] relates to Pseudomonas aeruginosa. Kind of data set: Inhibition of RND efflux pump in XDR Pseudomonas aeruginosa isolate P262-101856 infected in Galleria mellonella assessed as potentiation of minocycline-induced antibacterial activity by measuring larval survival rate at 75 mg/kg co-treated with 75 mg/kg minocycline measured after 24 hrs relative to control. The format is organism-based. Put shortly: (§2)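 G. mellonella larvae infected with 1.0 × 10^5/mL CFU of XDR P. aeruginosa 101856. A single-dose injection of agent, alone or with minocycline, given 2 h post-infection. Survival scored up to 24 h. 15 larvae per experiment from different batches, two experiments per dosage (n = 30). Significance 0 vs 24 h at P ≤ 0.05.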

In data set [3] the test system is Pseudomonas aeruginosa. Description: Inhibition of RND efflux pump in XDR Pseudomonas aeruginosa isolate P262-101856 infected in Galleria mellonella assessed as potentiation of minocycline-induced antibacterial activity by measuring larval survival rate at 37.5 mg/kg co-treated with 37.5 mg/kg minocycline measured after 24 hrs relative to control. The format is organism-based. The gist of the method:
as §2

Data set [4] can be described thus: Hemolytic activity against ovine erythrocytes at 1000 ug/ml after 30 mins relative to control. To be noted: sheep, read-out: Activity. Format: ADME, cell-based, Ovis aries, Erythrocyte.
Data set [5] has as its system Pseudomonas aeruginosa. Description: Induction of outer membrane permeabilization in Pseudomonas aeruginosa PAO1 assessed as increase in NPN uptake up to 100 secs by fluorescence assay. The format is functional. Put shortly: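 Outer membrane permeabilization in PAO1 cells, read as accumulation of 1-N-phenylnaphthylamine (NPN) by fluorescence over a range of compound concentrations. Triton X-100 (1%) and EDTA (10 mM) served as positive controls.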

For data set [6], the system named is Pseudomonas aeruginosa. Kind of data set: Inhibition of RND efflux pump in colistin-resistant Pseudomonas aeruginosa isolate 91433 assessed as potentiation of minocycline-induced antibacterial activity by measuring fold reduction in minocycline MIC at 8 ug/ml after 18 to 24 hrs by microbroth dilution assay. The gist of the method:
as §1

Data set [7] relates to Pseudomonas aeruginosa PAO1. Kind of data set: Inhibition of RND efflux pump in Pseudomonas aeruginosa PAO1 assessed as potentiation of minocycline-induced bactericidal activity at 0.5 times antibacterial MIC up to 24 hrs by serial dilution assay.
Data set [8] has as its system Pseudomonas aeruginosa. Kind of data set: Antibacterial activity against XDR Pseudomonas aeruginosa isolate P262-101856 infected in Galleria mellonella assessed as protection against bacterial infection by measuring larval death at 75 mg/kg up to 24 hrs relative to control. The format is functional. The gist of the method: as §2
The subject of a further data set is Galleria mellonella. Description: Toxicity in Galleria mellonella assessed as death at 200 mg/kg up to 96 hrs. Format: organism-based. To be noted: in vivo.
Data set [9] deals with Pseudomonas aeruginosa. Kind of data set: Inhibition of RND efflux pump in colistin-resistant Pseudomonas aeruginosa isolate 91433 assessed as potentiation of minocycline-induced antibacterial activity at 8 ug/ml after 18 to 24 hrs by checker board assay. The gist of the method: as §1
In data set [10] the test system is Pseudomonas aeruginosa. Description: Inhibition of RND efflux pump in Pseudomonas aeruginosa isolate P264-104354 assessed as potentiation of minocycline-induced antibacterial activity at 8 ug/ml after 18 to 24 hrs by checker board assay. The gist of the method: (§3)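 Checkerboard in MHB: antibiotic 2-fold diluted along one axis, test agent 2-fold diluted along the other. Overnight culture standardized to 0.5 McFarland in saline, diluted 1:50 in MHB, added to wells, incubated 37 °C for 18 h. MIC is the lowest concentration with no growth. FIC = MIC in combination / MIC alone; FIC index = sum of both FICs.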

Data set [11] has as its system Pseudomonas aeruginosa PAO1. Kind of data set: Inhibition of RND efflux pump in Pseudomonas aeruginosa PAO1 assessed as potentiation of minocycline-induced antibacterial activity by measuring fold reduction in minocycline MIC at 8 ug/ml after 18 to 24 hrs by microbroth dilution assay relative to minocycline alone. Put shortly: (§4)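 Absolute minocycline MIC taken from checkerboard broth dilution with a fixed 8 μg/mL adjuvant. Inoculum was a 0.5 McFarland saline suspension diluted 1:50 in MHB, incubated 37 °C for 18 h. MIC is the lowest concentration with no growth.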

Data set [12] concerns Pseudomonas aeruginosa. Kind of data set: Inhibition of RND efflux pump in Pseudomonas aeruginosa isolate […] assessed as potentiation of minocycline-induced antibacterial activity by measuring minocycline MIC at 8 ug/ml after 18 to 24 hrs by microbroth dilution assay (reference value: 64 ug/ml). To be noted: isolate P262-104354. The gist of the method:
as §4

The nature of data set [13]: Toxicity in Galleria mellonella assessed as death at 100 mg/kg after 24 hrs relative to control. Format: organism-based. To be noted: in vivo, read-out: Activity.
Data set [14] deals with Pseudomonas aeruginosa. Description: Inhibition of RND efflux pump in colistin-resistant Pseudomonas aeruginosa isolate 91433 assessed as potentiation of minocycline-induced antibacterial activity by measuring fold reduction in minocycline MIC at 0.25 times antibacterial MIC after 18 to 24 hrs by microbroth dilution assay. The gist of the method:
as §1

Data set [15] is described as follows: Cytotoxicity against human DU145 cells assessed as reduction in cell viability after 24 hrs by MTS assay. The format is cell-based, DU-145.
Data set [16] can be described thus: Cytotoxicity against human JIMT1 cells assessed as reduction in cell viability after 24 hrs by MTS assay. The format is cell-based, JIMT-1. (Tetrazolium assays rely on reduction of a dye to a coloured formazan, in cell work by metabolically active cells.)
Data set [17] has as its system Pseudomonas aeruginosa PAO1. Kind of data set: Inhibition of RND efflux pump in Pseudomonas aeruginosa PAO1 assessed as potentiation of minocycline-induced bactericidal activity up to 1 time antibacterial MIC after 9 hrs by serial dilution assay.
In data set [18] the test system is Pseudomonas aeruginosa. Description: Inhibition of RND efflux pump in Pseudomonas aeruginosa isolate […] assessed as potentiation of minocycline-induced antibacterial activity by measuring minocycline MIC at 0.25 times antibacterial MIC after 18 to 24 hrs by microbroth dilution assay (reference value: 64 ug/ml). As to conditions: isolate P262-104354. The gist of the method:
as §1

For data set [19], the system named is Pseudomonas aeruginosa. Kind of data set: Inhibition of RND efflux pump in Pseudomonas aeruginosa isolate P264-104354 assessed as potentiation of minocycline-induced antibacterial activity at 0.25 times antibacterial MIC after 18 to 24 hrs by checker board assay. Put shortly:
as §3

The subject of data set [20] is Pseudomonas aeruginosa PAO1. Kind of data set: Inhibition of RND efflux pump in Pseudomonas aeruginosa PAO1 assessed as potentiation of minocycline-induced antibacterial activity by measuring ratio of minocycline MIC after 25 serial passages to minocycline MIC at sub-MIC after 18 to 24 hrs by microbroth dilution assay.
The subject of data set [21] is Pseudomonas aeruginosa. Description: Inhibition of RND efflux pump in colistin-resistant Pseudomonas aeruginosa isolate 91433 assessed as potentiation of minocycline-induced antibacterial activity by measuring minocycline MIC at 0.25 times antibacterial MIC after 18 to 24 hrs by microbroth dilution assay (reference value: 32 ug/ml). The gist of the method:
as §1

The test system of data set [22] is Pseudomonas aeruginosa. Kind of data set: Inhibition of RND efflux pump in colistin-resistant Pseudomonas aeruginosa isolate 91433 assessed as potentiation of minocycline-induced antibacterial activity at 0.25 times antibacterial MIC after 18 to 24 hrs by checker board assay. Put shortly:
as §1

Calls of active or inactive are those of the source. No cut-off for these calls is given here.

On to `Cl.Cl.Cl.Cl.Cl.Cl.Cl.NC[C@H]1O[C@H](O[C@H]2[C@H](OCCCCCCCCCCCCN3CCN(Cc4cccc5ccccc45)CC3)[C@@H](O[C@H]3O[C@H](CO)[C@@H](O)[C@H](N)[C@H]3O)[C@H](N)C[C@@H]2N)[C@H](N)C[C@@H]1O`, for which the figures for the MIC with Pseudomonas aeruginosa [1] and in the data set on Pseudomonas aeruginosa [12] were 0.25 µg/mL and below 0.5 µg/mL, respectively. In addition, the Survival is 77% in the data set on Pseudomonas aeruginosa [2] and 10% in the data set on Pseudomonas aeruginosa [3]. In addition, the hemolysis at 0.5 h, 1000 ug/ml in [4] is at most 5%. For the same molecule, the results for the Activity result in the data set on Pseudomonas aeruginosa [5], in the data set on Pseudomonas aeruginosa [8] and in the data set on Galleria mellonella were “Dose-dependent effect”, 100% and “Non-Toxic”, respectively. The fold change (FC) in the data set on Pseudomonas aeruginosa [6] was 8 to 256; in data set [11], 16. The inhibition entry in data set [7] is “Active”. For the same molecule, the fractional inhibitory concentration index (FICI) with Pseudomonas aeruginosa [9] came out at 0.13; with Pseudomonas aeruginosa [10] it was 0.03.
As a reminder, the CC50 is the concentration that lowers cell viability or growth by half. For the molecule `NC[C@H]1C[C@H](C(=O)N[C@H](CCc2ccccc2)C(=O)Nc2ccc3ccccc3c2)N(CCCCCCCCCCCCO[C@@H]2[C@@H](O[C@H]3O[C@H](CO)[C@@H](O)[C@H](N)[C@H]3O)[C@H](N)C[C@H](N)[C@H]2O[C@H]2O[C@H](CN)[C@@H](O)C[C@H]2N)C1`, the mortality at 24 h in data set [13] is 100%. For the same molecule, the fold change (FC) in the data set with Pseudomonas aeruginosa [14] is 8 to 256; in data set [11], 64. For the same molecule, the CC50 at 24 h in data set [15] and in [16] was above 30 µM throughout. Moreover, the inhibition result in data set [17] was “Active”. For the same molecule, in the data set with Pseudomonas aeruginosa [5], the Activity result was “Dose-dependent effect”. For the same molecule, the MIC in the data set on Pseudomonas aeruginosa [18] was below 0.5 µg/mL; in the data set with Pseudomonas aeruginosa [21], 0.25 µg/mL. The fractional inhibitory concentration index (FICI) with Pseudomonas aeruginosa [19] came to 0.25; with Pseudomonas aeruginosa [22] it was 0.16. Besides, the Ratio in data set [20] turned out to be 2.
For `Cl.Cl.Cl.Cl.Cl.Cl.NC[C@H]1O[C@H](O[C@H]2[C@H](OCCCCCCCCCCCCN3CC[C@@H](c4ccc(F)cc4)[C@H](COc4ccc5c(c4)OCO5)C3)[C@@H](O[C@H]3O[C@H](CO)[C@@H](O)[C@H](N)[C@H]3O)[C@H](N)C[C@@H]2N)[C@H](N)C[C@@H]1O`, the results for the MIC in the data set on Pseudomonas aeruginosa [1] and in the data set with Pseudomonas aeruginosa [12] were 0.25 µg/mL and below 0.5 µg/mL, respectively. Further, the Survival in the data set on Pseudomonas aeruginosa [2] came to 56%. Moreover, the hemolysis at 0.5 h, 1000 ug/ml in [4] is at most 5%. Moreover, the Activity entry was “Dose-dependent effect” in the data set with Pseudomonas aeruginosa [5], 100% in the data set on Pseudomonas aeruginosa [8] and “Non-Toxic” with Galleria mellonella. For the same molecule, in the data set with Pseudomonas aeruginosa [6], the fold change (FC) fell in the range of 8 to 256. Moreover, the inhibition entry in data set [7] was “Active”. In addition, the Ratio in data set [20] came out at 2. The figures for the fractional inhibitory concentration index (FICI) in the data set on Pseudomonas aeruginosa [9] and in the data set on Pseudomonas aeruginosa [10] were 0.19 and 0.06, respectively.
